In ChEMBL document CHEMBL1177660, “Discovery of novel purine derivatives with potent and selective inhibitory activity against c-Src tyrosine kinase” (Bioorg Med Chem, 2010):

Tests used:
[1] = target: T1, Proto-oncogene tyrosine-protein kinase Src (Homo sapiens, UniProt P12931); experiment: Inhibition cSRC at 10 uM
Summary of the method: (§1)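 Purified kinases assayed by ELISA on wells coated with 20 µg/mL poly(Glu,Tyr)4:1. Detected with PY99 anti-phosphotyrosine, HRP anti-mouse IgG and o-phenylenediamine; A492.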

[2] = target: T1, Proto-oncogene tyrosine-protein kinase Src; experiment: Inhibition cSRC
[3] = target: T2, Tyrosine-protein kinase ABL1 (Homo sapiens, UniProt P00519); experiment: Inhibition cABl at 10 uM; summary of the method: as §1
[4] = target: Platelet-derived growth factor receptor beta (Homo sapiens) (UniProt P09619); experiment: Inhibition PDGFRbeta at 10 uM; summary of the method: as §1
[5] = target: Hepatocyte growth factor receptor (Homo sapiens) (UniProt P08581); details: 10 uM
[6] = target: Vascular endothelial growth factor receptor 2 (Homo sapiens) (UniProt P35968); experiment: Inhibition KDR at 10 uM; summary of the method: as §1
[7] = target: Ephrin type-A receptor 2 (Homo sapiens) (UniProt P29317); experiment: Inhibition EphA2 at 10 uM; summary of the method: as §1
[8] = target: T3, Mast/stem cell growth factor receptor Kit (Homo sapiens, UniProt P10721); experiment: Inhibition kit at 10 uM; summary of the method: as §1
[9] = target: Receptor tyrosine-protein kinase erbB-2 (Homo sapiens) (UniProt P04626); experiment: Inhibition ErbB2 at 10 uM; summary of the method: as §1
[10] = target: T3, Mast/stem cell growth factor receptor Kit; experiment: Inhibition kit; summary of the method: as §1
[11] = target: T1, Proto-oncogene tyrosine-protein kinase Src; experiment: Inhibition of SRC phosphorylation in human MDA-MB-231 cells; assay type: cell-based
Summary of the method: (§2)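 MDA-MB-231 cells, 4.5×10^5 per well, plated overnight. Then exposed for 24 h to 1, 3 or 10 µM compound or DMSO alone. Western blot probed p-Src (Tyr416), total Src, p-FAK (Tyr861), FAK and GAPDH. Three independent blots.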

[12] = target: Fibroblast growth factor receptor 1 (Homo sapiens) (UniProt P11362); experiment: Inhibition FGFR1 at 10 uM; summary of the method: as §1
[13] = system: MDA-MB-231; experiment: Antiproliferative activity against human MDA-MB-231 cells assessed as viability after 24 hrs by MTT assay; assay type: functional
Summary of the method: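 MDA-MB-231 cells (ATCC; L15 medium, 10% FBS, 37 °C, 5% CO2) exposed to test concentrations for 24 h; viability scored by MTT.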

[14] = target: Vascular endothelial growth factor receptor 1 (Homo sapiens) (UniProt P17948); experiment: Inhibition VEGFR1 at 10 uM; summary of the method: as §1
[15] = target: T2, Tyrosine-protein kinase ABL1; experiment: Inhibition cABl; summary of the method: as §1
[16] = target: T1, Proto-oncogene tyrosine-protein kinase Src; experiment: Inhibition of human SRC-mediated migration of human MDA-MB-231 cells by wound-healing assay
[17] = target: Focal adhesion kinase 1 (Homo sapiens) (UniProt Q05397); experiment: Inhibition of FAK phosphorylation in human MDA-MB-231 cells by Western blotting; assay type: cell-based; summary of the method: as §2
[18] = target: T4, Ephrin type-B receptor 2 (Homo sapiens) (UniProt P29323); experiment: Inhibition EphB2 at 10 uM; summary of the method: as §1
T4 sequence (whole entry): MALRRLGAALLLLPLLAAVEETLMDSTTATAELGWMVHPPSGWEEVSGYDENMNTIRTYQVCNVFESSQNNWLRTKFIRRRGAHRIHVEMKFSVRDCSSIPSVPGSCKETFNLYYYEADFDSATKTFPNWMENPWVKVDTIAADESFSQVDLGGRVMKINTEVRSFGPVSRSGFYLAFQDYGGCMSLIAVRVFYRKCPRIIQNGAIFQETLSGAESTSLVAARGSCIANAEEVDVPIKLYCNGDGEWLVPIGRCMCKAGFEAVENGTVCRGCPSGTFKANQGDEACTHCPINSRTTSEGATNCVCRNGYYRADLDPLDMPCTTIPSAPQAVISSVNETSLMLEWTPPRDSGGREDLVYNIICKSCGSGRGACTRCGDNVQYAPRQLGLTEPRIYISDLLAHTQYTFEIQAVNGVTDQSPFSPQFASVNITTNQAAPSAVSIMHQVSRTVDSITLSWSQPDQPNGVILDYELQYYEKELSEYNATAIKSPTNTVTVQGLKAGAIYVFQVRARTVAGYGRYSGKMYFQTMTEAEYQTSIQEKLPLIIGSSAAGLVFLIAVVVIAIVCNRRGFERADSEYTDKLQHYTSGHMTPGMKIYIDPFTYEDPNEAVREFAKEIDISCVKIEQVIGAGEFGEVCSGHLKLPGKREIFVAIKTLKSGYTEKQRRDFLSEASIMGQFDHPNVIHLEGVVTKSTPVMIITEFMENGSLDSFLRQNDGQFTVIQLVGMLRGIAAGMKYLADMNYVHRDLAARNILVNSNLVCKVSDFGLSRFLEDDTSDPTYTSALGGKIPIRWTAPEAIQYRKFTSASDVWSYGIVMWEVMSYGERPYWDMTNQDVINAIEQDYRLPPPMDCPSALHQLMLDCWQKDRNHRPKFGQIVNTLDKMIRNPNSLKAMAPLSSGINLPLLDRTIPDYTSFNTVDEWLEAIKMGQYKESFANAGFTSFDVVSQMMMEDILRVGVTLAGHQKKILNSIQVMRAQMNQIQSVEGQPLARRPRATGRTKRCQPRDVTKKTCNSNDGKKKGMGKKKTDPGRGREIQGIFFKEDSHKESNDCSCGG

[19] = target: T1, Proto-oncogene tyrosine-protein kinase Src; experiment: Inhibition of human SRC-mediated invasion of human MDA-MB-231 cells; assay type: cell-based
Summary of the method: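 Matrigel-coated (1 mg/mL) Transwell filters, 8 lm pores, with 10% FBS in the lower chamber. MDA-MB-231 cells and compound or DMSO were added together to the upper chamber and invaded 18 h at 37 °C. Non-invaded cells were removed. Invaded cells were stained with crystal violet, extracted with 10% acetic acid and read at 595 nm. Mean of three experiments, SD.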

[20] = target: Fibroblast growth factor receptor 2 (Homo sapiens) (UniProt P21802); details: 10 uM

T1 sequence (P12931 2-536 limits assumed): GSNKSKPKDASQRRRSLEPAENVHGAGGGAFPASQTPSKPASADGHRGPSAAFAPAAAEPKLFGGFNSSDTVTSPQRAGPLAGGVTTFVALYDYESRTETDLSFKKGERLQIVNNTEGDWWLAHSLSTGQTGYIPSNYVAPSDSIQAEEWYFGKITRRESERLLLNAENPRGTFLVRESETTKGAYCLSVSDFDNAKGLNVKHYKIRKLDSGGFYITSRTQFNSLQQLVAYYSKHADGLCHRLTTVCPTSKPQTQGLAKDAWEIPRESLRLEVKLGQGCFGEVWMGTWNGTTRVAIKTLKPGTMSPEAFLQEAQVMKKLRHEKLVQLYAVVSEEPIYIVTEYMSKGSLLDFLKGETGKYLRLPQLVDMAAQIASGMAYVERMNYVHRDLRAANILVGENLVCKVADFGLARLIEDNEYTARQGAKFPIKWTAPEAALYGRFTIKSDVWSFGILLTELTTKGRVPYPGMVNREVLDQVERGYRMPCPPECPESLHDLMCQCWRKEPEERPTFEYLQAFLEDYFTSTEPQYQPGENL
T3 sequence (P10721 whole entry): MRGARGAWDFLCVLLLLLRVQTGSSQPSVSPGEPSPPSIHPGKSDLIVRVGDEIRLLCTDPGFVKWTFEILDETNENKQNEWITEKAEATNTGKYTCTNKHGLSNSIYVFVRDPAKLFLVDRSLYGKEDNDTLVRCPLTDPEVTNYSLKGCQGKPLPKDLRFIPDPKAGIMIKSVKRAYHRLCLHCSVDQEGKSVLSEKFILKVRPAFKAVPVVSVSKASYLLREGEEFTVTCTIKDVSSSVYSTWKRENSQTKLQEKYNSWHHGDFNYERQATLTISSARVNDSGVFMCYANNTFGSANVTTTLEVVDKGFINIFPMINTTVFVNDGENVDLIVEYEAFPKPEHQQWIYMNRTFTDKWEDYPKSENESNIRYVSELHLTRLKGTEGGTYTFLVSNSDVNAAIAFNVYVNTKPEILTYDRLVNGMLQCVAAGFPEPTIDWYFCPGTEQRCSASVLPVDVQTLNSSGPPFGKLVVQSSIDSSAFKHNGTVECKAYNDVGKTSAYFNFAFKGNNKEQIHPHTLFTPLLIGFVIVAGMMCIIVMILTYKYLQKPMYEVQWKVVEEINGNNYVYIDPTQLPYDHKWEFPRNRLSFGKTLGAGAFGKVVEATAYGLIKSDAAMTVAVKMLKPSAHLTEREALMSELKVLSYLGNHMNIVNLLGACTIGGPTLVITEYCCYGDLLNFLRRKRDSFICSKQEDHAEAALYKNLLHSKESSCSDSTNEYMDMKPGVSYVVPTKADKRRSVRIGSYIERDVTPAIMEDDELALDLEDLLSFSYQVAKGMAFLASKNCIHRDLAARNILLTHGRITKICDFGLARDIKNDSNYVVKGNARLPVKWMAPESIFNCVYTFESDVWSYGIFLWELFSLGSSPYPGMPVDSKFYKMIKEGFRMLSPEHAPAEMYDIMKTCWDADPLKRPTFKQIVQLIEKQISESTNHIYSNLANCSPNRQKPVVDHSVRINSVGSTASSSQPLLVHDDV
T2 sequence (P00519 whole entry): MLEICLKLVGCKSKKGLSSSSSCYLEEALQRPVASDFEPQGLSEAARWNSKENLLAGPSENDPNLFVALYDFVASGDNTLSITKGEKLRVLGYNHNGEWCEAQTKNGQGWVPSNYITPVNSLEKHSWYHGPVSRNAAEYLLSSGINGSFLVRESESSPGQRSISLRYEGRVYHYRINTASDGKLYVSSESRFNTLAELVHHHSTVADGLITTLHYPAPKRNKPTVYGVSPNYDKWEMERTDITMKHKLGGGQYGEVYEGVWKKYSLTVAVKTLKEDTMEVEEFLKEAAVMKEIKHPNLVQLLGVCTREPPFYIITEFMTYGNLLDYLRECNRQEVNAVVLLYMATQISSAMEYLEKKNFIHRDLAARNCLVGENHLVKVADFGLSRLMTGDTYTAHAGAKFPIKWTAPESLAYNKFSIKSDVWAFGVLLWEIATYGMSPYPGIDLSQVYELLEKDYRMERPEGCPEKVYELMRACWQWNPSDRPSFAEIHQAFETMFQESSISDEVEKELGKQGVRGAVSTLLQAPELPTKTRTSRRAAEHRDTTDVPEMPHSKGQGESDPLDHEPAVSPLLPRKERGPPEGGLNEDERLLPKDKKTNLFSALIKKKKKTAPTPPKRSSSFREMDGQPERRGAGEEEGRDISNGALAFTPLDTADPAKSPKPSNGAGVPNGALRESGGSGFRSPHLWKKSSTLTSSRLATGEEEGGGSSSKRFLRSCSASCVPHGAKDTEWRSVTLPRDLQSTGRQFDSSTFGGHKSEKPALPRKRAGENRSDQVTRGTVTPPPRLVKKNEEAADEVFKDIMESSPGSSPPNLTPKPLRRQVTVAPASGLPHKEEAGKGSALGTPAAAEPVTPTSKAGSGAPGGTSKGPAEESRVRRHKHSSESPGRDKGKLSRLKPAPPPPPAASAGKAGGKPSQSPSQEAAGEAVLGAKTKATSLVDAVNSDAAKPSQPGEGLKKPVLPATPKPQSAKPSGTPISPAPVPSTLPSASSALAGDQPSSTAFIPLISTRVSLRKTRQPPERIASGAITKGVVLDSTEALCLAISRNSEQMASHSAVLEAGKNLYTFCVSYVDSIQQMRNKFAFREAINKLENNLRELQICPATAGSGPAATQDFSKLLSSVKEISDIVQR
Sequence of Vascular endothelial growth factor receptor 2 (Homo sapiens) (P35968 whole entry): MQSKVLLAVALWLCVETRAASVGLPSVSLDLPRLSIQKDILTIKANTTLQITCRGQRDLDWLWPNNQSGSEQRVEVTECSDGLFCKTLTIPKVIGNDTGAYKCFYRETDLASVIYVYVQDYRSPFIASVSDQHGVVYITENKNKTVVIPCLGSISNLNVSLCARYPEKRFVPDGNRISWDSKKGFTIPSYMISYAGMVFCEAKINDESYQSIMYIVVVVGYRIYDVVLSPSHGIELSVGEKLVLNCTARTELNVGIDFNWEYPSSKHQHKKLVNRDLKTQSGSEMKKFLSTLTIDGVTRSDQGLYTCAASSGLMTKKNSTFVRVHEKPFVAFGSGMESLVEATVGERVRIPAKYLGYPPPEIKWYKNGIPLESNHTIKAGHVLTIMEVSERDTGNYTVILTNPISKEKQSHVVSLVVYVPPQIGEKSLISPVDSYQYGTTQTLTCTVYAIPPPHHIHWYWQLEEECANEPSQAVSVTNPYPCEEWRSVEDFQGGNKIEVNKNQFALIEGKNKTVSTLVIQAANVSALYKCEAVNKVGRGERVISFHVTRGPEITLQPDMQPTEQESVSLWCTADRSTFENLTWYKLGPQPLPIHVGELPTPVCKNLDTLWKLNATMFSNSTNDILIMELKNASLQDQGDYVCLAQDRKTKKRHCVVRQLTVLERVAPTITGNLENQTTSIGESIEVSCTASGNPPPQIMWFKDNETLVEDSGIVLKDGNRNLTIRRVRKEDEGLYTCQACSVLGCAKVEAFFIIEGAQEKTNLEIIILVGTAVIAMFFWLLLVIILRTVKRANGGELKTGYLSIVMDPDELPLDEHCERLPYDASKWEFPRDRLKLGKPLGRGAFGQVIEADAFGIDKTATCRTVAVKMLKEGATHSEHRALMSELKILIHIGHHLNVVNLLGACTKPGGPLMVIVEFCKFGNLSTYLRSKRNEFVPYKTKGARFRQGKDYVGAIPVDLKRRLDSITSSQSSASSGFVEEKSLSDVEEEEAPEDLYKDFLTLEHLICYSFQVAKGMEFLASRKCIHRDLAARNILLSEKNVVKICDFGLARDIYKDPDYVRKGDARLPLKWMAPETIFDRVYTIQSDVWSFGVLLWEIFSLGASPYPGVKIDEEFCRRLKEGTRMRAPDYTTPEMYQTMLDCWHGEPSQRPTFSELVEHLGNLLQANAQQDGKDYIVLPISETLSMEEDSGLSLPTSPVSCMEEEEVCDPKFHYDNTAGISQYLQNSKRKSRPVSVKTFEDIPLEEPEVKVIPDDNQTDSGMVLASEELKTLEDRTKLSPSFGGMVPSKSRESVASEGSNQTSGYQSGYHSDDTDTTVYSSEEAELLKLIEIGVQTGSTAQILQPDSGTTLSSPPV
Sequence of Platelet-derived growth factor receptor beta (Homo sapiens) (P09619 whole entry): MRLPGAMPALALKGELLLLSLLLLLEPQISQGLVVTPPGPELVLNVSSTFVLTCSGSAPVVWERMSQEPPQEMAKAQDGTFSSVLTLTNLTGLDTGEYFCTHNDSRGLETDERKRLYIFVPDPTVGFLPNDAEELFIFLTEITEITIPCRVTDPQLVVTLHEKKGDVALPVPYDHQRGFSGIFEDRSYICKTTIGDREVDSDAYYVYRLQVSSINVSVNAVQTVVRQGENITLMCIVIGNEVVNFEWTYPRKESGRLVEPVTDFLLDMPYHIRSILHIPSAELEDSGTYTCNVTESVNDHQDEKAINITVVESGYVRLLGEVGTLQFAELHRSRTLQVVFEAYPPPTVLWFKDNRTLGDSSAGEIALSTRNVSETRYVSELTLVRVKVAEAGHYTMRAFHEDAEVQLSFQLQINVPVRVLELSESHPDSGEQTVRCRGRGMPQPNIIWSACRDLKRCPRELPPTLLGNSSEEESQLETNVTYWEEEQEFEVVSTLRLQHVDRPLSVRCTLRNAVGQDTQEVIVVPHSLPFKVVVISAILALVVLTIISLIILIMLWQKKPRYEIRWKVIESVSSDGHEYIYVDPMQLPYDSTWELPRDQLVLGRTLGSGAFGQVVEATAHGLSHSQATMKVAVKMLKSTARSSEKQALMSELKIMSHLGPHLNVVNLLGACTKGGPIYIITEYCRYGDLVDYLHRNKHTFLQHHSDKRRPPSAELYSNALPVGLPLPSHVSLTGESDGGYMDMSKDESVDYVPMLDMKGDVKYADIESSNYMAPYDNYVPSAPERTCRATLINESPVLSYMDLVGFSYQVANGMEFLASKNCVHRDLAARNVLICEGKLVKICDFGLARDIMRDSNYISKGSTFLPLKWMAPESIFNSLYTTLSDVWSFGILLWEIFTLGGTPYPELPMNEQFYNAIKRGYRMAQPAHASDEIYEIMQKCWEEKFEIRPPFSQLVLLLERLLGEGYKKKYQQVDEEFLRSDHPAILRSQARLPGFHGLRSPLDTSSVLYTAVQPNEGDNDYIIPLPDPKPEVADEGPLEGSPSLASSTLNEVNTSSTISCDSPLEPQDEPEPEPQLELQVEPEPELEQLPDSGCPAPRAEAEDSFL

IC50 [2] [nM]	SMILES	other results
3140	OCCN1CCN(c2nc(Nc3ccccc3)c3nc[nH]c3n2)CC1	
340	NS(=O)(=O)c1cccc(Nc2nc(N3CCN(CCO)CC3)nc3nc[nH]c23)c1	
> 10000	COc1ccc(Nc2nc(N3CCNCC3)nc3c2ncn3Cc2ccccc2)cc1	inhibition [1]: 22.5%
> 10000	c1ccc(Cn2cnc3c(Nc4ccccc4)ncnc32)cc1	inhibition [1]: 13.9%
690	OCCN1CCN(c2nc(Nc3ccc(Cl)cc3)c3[nH]cnc3n2)CC1	
100	NS(=O)(=O)c1cccc(Nc2nc(N3CCNCC3)nc3[nH]cnc23)c1	
2010	NC(=O)c1ccc(Nc2nc(N3CCOCC3)nc3nc[nH]c23)cc1	
260	NS(=O)(=O)c1ccc(Nc2nc(N3CCN(CCO)CC3)nc3nc[nH]c23)cc1	
> 10000	COc1ccc(Nc2nc(N3CCOCC3)nc3c2ncn3Cc2ccccc2)cc1	inhibition [1]: 16%
1400	O=[N+]([O-])c1ccc(Nc2nc(N3CCNCC3)nc3[nH]cnc23)cc1	
1220	NC(=O)c1ccc(Nc2nc(N3CCN(CCO)CC3)nc3[nH]cnc23)cc1	
20	NS(=O)(=O)c1ccc(Nc2nc(N3CCOCC3)nc3[nH]cnc23)cc1	inhibition [3]: 73.4%; inhibition [4]: 17.2%; inhibition [5]: 43.2%; inhibition [6]: 47.2%; inhibition [7]: 48.7%; inhibition [8]: 83.1%; inhibition [9]: 43.1%; IC50 [10]: 1350 nM; inhibition [11]: Dose-dependent effect; inhibition [12]: 48.7%; Activity [13]: > 95%; inhibition [14]: 0%; IC50 [15]: 6000 nM; inhibition [16]: Dose-dependent effect; inhibition [17]: Dose-dependent effect; inhibition [18]: 11.5%; inhibition [19]: Dose-dependent effect; inhibition [20]: 4.1%
750	c1ccc(Nc2nc(N3CCOCC3)nc3[nH]cnc23)cc1	
130	O=[N+]([O-])c1cccc(Nc2nc(N3CCOCC3)nc3[nH]cnc23)c1	
780	O=[N+]([O-])c1ccc(Nc2nc(N3CCN(CCO)CC3)nc3nc[nH]c23)cc1	

More lines, now with the values behind:

SMILES	IC50 [2] [nM]	other results
Cc1cccc(Nc2nc(N3CCNCC3)nc3[nH]cnc23)c1		inhibition [1]: 86.6%
Cc1cccc(Nc2nc(N3CCOCC3)nc3nc[nH]c23)c1	830	
COc1ccc(Nc2nc(N3CCNCC3)nc3nc[nH]c23)cc1	2430	
NC(=O)c1ccc(Nc2nc(N3CCNCC3)nc3nc[nH]c23)cc1	2200	
c1ccc(Cn2cnc3c(N4CCOCC4)nc(N4CCOCC4)nc32)cc1	> 10000	inhibition [1]: 16.4%
COc1ccc(Nc2nc(N3CCN(CCO)CC3)nc3nc[nH]c23)cc1	1330	
Cc1cccc(Nc2nc(N3CCNCC3)nc3nc[nH]c23)c1	2420	
Clc1ccc(Nc2nc(N3CCOCC3)nc3nc[nH]c23)cc1	340	
Brc1ccc(Nc2nc(N3CCOCC3)nc3c2ncn3Cc2ccccc2)cc1	> 10000	inhibition [1]: 10.1%
O=[N+]([O-])c1cccc(Nc2nc(N3CCNCC3)nc3nc[nH]c23)c1	950	
CC(=O)Nc1ccc(Nc2nc(N3CCOCC3)nc3[nH]cnc23)cc1	650	
c1ccc(Cn2cnc3c(N4CCOCC4)ncnc32)cc1	> 10000	inhibition [1]: 0%
NS(=O)(=O)c1ccc(Nc2nc(N3CCNCC3)nc3[nH]cnc23)cc1	1820	
Cc1cccc(Nc2nc(N3CCN(CCO)CC3)nc3nc[nH]c23)c1	2550	
CC(=O)Nc1ccc(Nc2nc(N3CCNCC3)nc3nc[nH]c23)cc1	1050	
Brc1ccc(Nc2ncnc3c2ncn3Cc2ccccc2)cc1	> 10000	inhibition [1]: 6.9%
COc1cccc(Nc2nc(N3CCOCC3)nc3[nH]cnc23)c1	930	
c1ccc(Cn2cnc3c(Nc4ccccc4)nc(N4CCNCC4)nc32)cc1	> 10000	inhibition [1]: 35.8%
Brc1ccc(Nc2nc(N3CCOCC3)nc3[nH]cnc23)cc1	450	
COc1ccc(Nc2nc(N3CCOCC3)nc3[nH]cnc23)cc1	130	
O=[N+]([O-])c1cccc(Nc2nc(N3CCN(CCO)CC3)nc3[nH]cnc23)c1	340	
Clc1ccc(Nc2nc(N3CCNCC3)nc3[nH]cnc23)cc1	1180	
O=[N+]([O-])c1ccc(Nc2nc(N3CCOCC3)nc3nc[nH]c23)cc1	390	
COc1ccc(Nc2nc(N3CCNCC3)nc3[nH]cnc23)cc1		inhibition [1]: 90.5%
CC(=O)Nc1ccc(Nc2nc(N3CCN(CCO)CC3)nc3[nH]cnc23)cc1	1590	
NS(=O)(=O)c1cccc(Nc2nc(N3CCOCC3)nc3[nH]cnc23)c1	120	
Brc1ccc(Nc2nc(N3CCNCC3)nc3[nH]cnc23)cc1	1760	
COc1cccc(Nc2nc(N3CCNCC3)nc3nc[nH]c23)c1	1210	
c1ccc(Cn2cnc3c(Nc4ccccc4)nc(N4CCOCC4)nc32)cc1	> 10000	inhibition [1]: 20.2%
COc1cccc(Nc2nc(N3CCN(CCO)CC3)nc3nc[nH]c23)c1	1200	
